In series [1] the target is Cannabinoid receptor 1 (Rattus norvegicus) (UniProt P20272). Briefly: Agonist activity at rat CB1 receptor expressed in HEK293 cells assessed as inhibition of forskolin-induced cAMP accumulation incubated for 30 mins relative to 500 nM CP-55,940. Format: functional, cell-based.
For series [2], the target named is T1, MGL (monoglyceride lipase) (Homo sapiens, UniProt Q99685).
T1 sequence (Q99685 whole entry): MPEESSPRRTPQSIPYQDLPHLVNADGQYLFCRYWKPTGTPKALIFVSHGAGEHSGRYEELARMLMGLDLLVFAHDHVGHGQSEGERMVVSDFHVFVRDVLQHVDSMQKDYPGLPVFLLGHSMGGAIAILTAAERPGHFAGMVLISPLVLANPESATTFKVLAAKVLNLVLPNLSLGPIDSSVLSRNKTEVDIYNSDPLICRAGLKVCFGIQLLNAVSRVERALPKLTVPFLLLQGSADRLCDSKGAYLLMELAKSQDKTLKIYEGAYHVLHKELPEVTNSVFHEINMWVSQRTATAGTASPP
Nature of the series: Stability assessed as human MGL-mediated compound hydrolysis by HPLC analysis. Format: ADME. As to conditions: read-out: Stability. In a few lines: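 Human MGL or ABHD6 expressed in E. coli BL21(DE3); cell lysate in 150 mM NaCl, 50 mM Tris, 1% Triton X-100, pH 8.0. Lysate (0.5 µg total protein) incubated at 37 °C with compound or 2-AG reference for 30 min. Samples at 0–30 min quenched in acetonitrile. Analysed by C18 reversed-phase HPLC with UV at 204 nm against external standards.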

The target of series [3] is T2, Cannabinoid receptor 1 (Rattus norvegicus, UniProt P20272). Nature of the series: Displacement of [3H]CP-55,940 from CB1 receptor in rat brain membranes in absence of FAAH inhibitor PMSF by radioligand binding assay. Format: cell membranes, Membrane.
In series [4] the test system is Mus musculus. Briefly: Antiallodynic activity in CD1 mouse model of CFA-induced inflammatory pain assessed as increase in CFA-reduced mechanical paw withdrawal threshold at 5 mg/kg, ip measured at 60 mins post injection. It is filed as functional, organism-based. The method in brief:
(§1)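 Adult male mice (39 ± 10 g), wild-type CD1 or CB1 KO on CD1 background, single housed. CFA:saline 1:1 (20 μL) injected intraplantar into right hind paw; 48 h allowed before dosing. Drug given ip in 5 mL/kg, vehicle group included. Electronic von Frey (90 g probe) after ≥30 min habituation, read in duplicate per paw, at baseline, 48 h post-CFA and 10, 30, 60, 120 min post-dose. Two-way mixed ANOVA with Bonferroni post hoc tests.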

In series [5] the target is Cannabinoid receptor 2 (Mus musculus, UniProt P47936). Nature of the series: Displacement of [3H]CP-55,940 from mouse CB2 receptor expressed in HEK293 cell membranes in absence of FAAH inhibitor PMSF by radioligand binding assay. The method in brief:
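Membranes from HEK293 cells expressing human or mouse CB2 (preparations lacking FAAH activity), competing against [3H]CP-55,940. IC50 by nonlinear regression, converted to Ki. Three independent experiments run in triplicate; Ki is the mean of the three.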

The test system of series [6] is Mus musculus. Briefly: Antiallodynic activity in CD1 mouse model of CFA-induced inflammatory pain assessed as increase in CFA-reduced mechanical paw withdrawal threshold at 5 mg/kg, ip measured up to 30 mins post injection. Format: functional, organism-based. The method in brief: as §1
In series [7] the target is T2, Cannabinoid receptor 1. Nature of the series: Displacement of [3H]CP-55,940 from CB1 receptor in rat brain membranes in presence of FAAH inhibitor PMSF by radioligand binding assay. Format: cell membranes, Membrane.

Activity calls are given as the source filed them.

T2 sequence (P20272 whole entry): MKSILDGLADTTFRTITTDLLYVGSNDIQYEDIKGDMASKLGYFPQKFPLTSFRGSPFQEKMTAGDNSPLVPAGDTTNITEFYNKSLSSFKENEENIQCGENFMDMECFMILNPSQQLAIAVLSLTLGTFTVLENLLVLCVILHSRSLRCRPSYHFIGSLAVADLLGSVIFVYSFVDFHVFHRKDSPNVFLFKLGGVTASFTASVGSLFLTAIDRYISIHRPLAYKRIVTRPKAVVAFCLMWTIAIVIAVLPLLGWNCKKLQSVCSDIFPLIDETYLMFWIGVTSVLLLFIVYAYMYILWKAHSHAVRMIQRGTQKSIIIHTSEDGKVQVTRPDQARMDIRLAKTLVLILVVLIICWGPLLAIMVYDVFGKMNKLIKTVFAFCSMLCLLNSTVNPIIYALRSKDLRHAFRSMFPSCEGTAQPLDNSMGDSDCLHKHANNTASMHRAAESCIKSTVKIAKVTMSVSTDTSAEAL
Sequence of Cannabinoid receptor 2 (P47936 whole entry): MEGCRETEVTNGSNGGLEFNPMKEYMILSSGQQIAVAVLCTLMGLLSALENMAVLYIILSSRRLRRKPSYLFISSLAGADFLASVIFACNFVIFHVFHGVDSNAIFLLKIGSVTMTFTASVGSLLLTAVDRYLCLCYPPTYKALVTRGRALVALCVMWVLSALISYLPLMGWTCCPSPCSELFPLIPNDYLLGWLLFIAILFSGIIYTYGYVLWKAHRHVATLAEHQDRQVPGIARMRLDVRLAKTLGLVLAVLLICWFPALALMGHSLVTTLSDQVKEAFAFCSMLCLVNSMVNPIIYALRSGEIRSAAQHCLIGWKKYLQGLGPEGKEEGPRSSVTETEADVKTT
Sequence of Cannabinoid receptor 1 (Rattus norvegicus) (P20272 whole entry): as the sequence (P20272 whole entry) above

On to `CCCCC/C=C\[C@H](C)/C=C\C/C=C\C/C=C\CCCC(=O)N[C@H](C)CO`, for which the Emax in series [1] was 76%. Further, in series [2], the half-life is 30 min. The Ki in series [3] stood at 7.8 nM; in series [5], 653 nM; in series [7], 8.9 nM. Moreover, the outcome in series [4] and in series [6] was Active.

The record behind these values is ChEMBL document CHEMBL4196195, “( R)- N-(1-Methyl-2-hydroxyethyl)-13-( S)-methyl-arachidonamide (AMG315): A Novel Chiral Potent Endocannabinoid Ligand with Stability to Metabolizing Enzymes” (J Med Chem, 2018).
